High-throughput results (PubChem)
A selection: hits, their analogues and other compounds. The true share with any hit is near 12%.
ABCB1 inh: ABCB1 efflux pump inhibitors, primary screen, cell-based, multiplex, flow cytometry, ABCG2 counter-screen | 190,000 compounds, 0.067% hits | CCRF-Adr cells, JC-1 efflux | inhibition, % at 6.6 µM; in the data active = inhibition above about 40%;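 note: higher value means more JC-1 retained so stronger ABCB1 efflux block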
ABCG2 block: ABCG2 efflux pump inhibitors, primary screen, multiplex with ABCB1, IgMXP3 cells, flow cytometry | Broad substrate specificity ATP-binding cassette transporter ABCG2 (Homo sapiens), Q9UNQ0 | JC-1 efflux | inhibition, % at 6.6 µM | 190,000 compounds, 0.1% hits | AID 1325, 2008;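 active = inhibition above 80%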
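Assay system – ABCG2 IgMXP3 and barcoded ABCB1 CCRF-Adr cell mix · Input – 3 million cells/mL in well · Reagent – JC-1 fluorescent substrate · Compound – single test compound dose, 6.6 µM final · Timing – 10 min exposure at 25 °C with rotation, no wash · Detection – flow cytometry of retained JC-1 fluorescence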
RAM network inh: inhibitors of the yeast RAM network, primary screen, dse1pr::URA3 reporter, 5-FOA selection; AID 868, 2007; inhibition, % at 50 µM; S. cerevisiae dse1pr::URA3 reporter, 5-FOA growth OD615, 2 d; analog-sensitive cbk1-as2 kinase mutant strain; 190,000 compounds, 1.8% hits;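 active = inhibition above a set limit, 3 SD over mean compound inhibition, cut at about 8.4% in these data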;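 note: inhibition rescues growth on 5-FOA so higher OD means more RAM inhibition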
L major viab: Leishmania major promastigote growth inhibition, primary screen | inhibition, % at 10 µM | Leishmania major promastigotes, resazurin fluorescence viability | 200,000 compounds, 9% hits | AID 1063, 2008; in the data active = inhibition above about 50%;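 note: promastigotes grown with compound for 44 hours at 28 °C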
WT yeast gro inh: growth inhibition of WT strain, primary screen, mitochondrial fusion inhibitor project, WT and mutant strains, chemical genetic; AID 1362, 2008; mitochondrial fusion phenotypic screen; 190,000 compounds, 2.1% hits; inhibition, % at 10 µM; in the data active = inhibition above about 58%; tested in S. cerevisiae
Hits are given with their value; . = inactive; / = no result given.

SMILES | ABCB1 inh | ABCG2 block | RAM network inh | L major viab | WT yeast gro inh
O=C(Nc1nnc(-c2ccco2)o1)c1ccc(N2C(=O)CCC2=O)cc1 | . | . | . | . | .
CCCCSCCCNC(=S)Nc1ccccc1C | . | . | . | . | 73
CCNc1nc(NCC)nc(SCCOC(=O)COc2ccc(Cl)cc2Cl)n1 | . | . | . | . | 77.0
C/C(=N\NC(=O)COc1ccc(C)cc1[N+](=O)[O-])c1cccs1 | . | . | . | . | .
CCOC(=O)c1cccc(NC(=O)C2(S(=O)(=O)c3ccc(C)cc3)CC2)c1 | . | . | . | . | .
O=C(NNC(=O)c1cccs1)c1ccc(Cl)c(Cl)c1 | . | . | . | . | .
CCC(CCC(=O)Nc1ccc(S(N)(=O)=O)cc1)C(=O)O (stereo not drawn) | . | . | . | . | .
COc1cccc2cc(C(=O)N3CCN(c4ccccn4)CC3)c(=O)oc12 | . | . | . | . | .
CC(=O)c1cccc(NC(=O)c2oc(C)nc2C)c1 | . | . | . | 72 | .
CNCc1c(OCc2ccc(F)cc2)ccc2ccccc12 | . | . | . | 63 | .
Cc1ccc(O)c(C(=O)c2cnc3c(c2)c(C)nn3-c2ccccc2)c1 | . | . | . | 76.8 | .
O=S(=O)(NCc1cc(-c2ccccc2Cl)no1)c1ccccc1 | . | . | . | 79 | .
Fc1ccc(C(c2nnnn2C2CCCC2)N2CCc3ccccc32)cc1 (stereo not drawn) | . | . | . | . | .
Cn1c(-c2ccc(F)cc2)cnc1NCc1ccccc1 | . | . | . | . | .
O=C(Nc1ccc([N+](=O)[O-])cc1)c1cc(-c2ccccn2)nc2c(Cl)cccc12 | . | . | . | . | .
Cc1[nH]c2ccccc2c1/C=C(\C#N)C(=O)NC(C)c1ccccc1 (stereo not drawn) | . | . | . | . | 84.5
O=C1CC(c2ccccc2F)c2cc3c(cc2N1)CCC3 (stereo not drawn) | . | . | . | 97 | .
Cc1cccc2sc(N(CCCN(C)C)C(=O)c3sc4ccccc4c3Cl)nc12 | . | . | . | . | 87.5
CC(=O)C(C)Oc1cc(C)cc2oc(=O)c(C)c(C)c12 (stereo not drawn) | . | . | . | . | .
S=C(NCCc1ccccc1)N1CCn2cccc2C1c1cccnc1 (stereo not drawn) | . | . | . | 95 | .
Cc1ccc(S(=O)(=O)N2CCN(S(=O)(=O)c3ccc(C)cc3)C2c2ccccc2)cc1 | . | . | . | . | .
Cc1nc(-c2ccccc2Cl)sc1C(=O)/C=C/N(C)C | . | . | . | . | .
COc1ccc(Br)cc1CN(C)CC(=O)Nc1c(Cl)cccc1Cl | . | . | . | . | .
CCOc1ccc(NC(=O)c2cc(SC)ccc2Cl)cc1 | . | . | . | . | .
Cc1ccc(NC(=S)NCC(C)CSc2ccc(Cl)cc2)cc1 (stereo not drawn) | . | . | . | 59 | 81
SMILES | ABCB1 inh | ABCG2 block | RAM network inh | L major viab | WT yeast gro inh
O=C(CC(=O)c1cccc([N+](=O)[O-])c1)Nc1ccccc1Cl | . | . | . | . | .
CCOC(=O)C1CCN(S(=O)(=O)c2ccc(C(=O)OC)cc2)CC1 | . | . | . | . | .
CN1CCN(C2=Cc3ccccc3Sc3cc(F)ccc32)CC1 | . | . | . | 99.9 | 94.5
Cc1c(Cl)cccc1NC(=S)N1CCCN(Cc2ccc(F)cc2)C1 | . | . | . | 89 | .
CC1CCN(S(=O)(=O)c2cc([N+](=O)[O-])ccc2Cl)CC1 | . | . | . | 54.8 | .
COc1cccc(NC(=O)N2CCC(C(=O)Nc3ccc(C)cc3C)CC2)c1 | . | . | . | . | .
COc1cc2nc(N(C)CCCNC(=O)C3CCCO3)nc(N)c2cc1OC (stereo not drawn) | / | . | / | / | .
O=C(O)c1cccc(NCc2cccnc2)c1 | . | . | . | . | .
COc1cccc(CN2CCNC(=O)C2CC(=O)NCCc2nc(C)c(C)s2)c1OC (stereo not drawn) | . | . | . | . | .
CCOC(=O)c1nn(-c2cccc(OC)c2)c2nc(CC)c(C#N)c(=O)n12 | . | . | 8.4 | . | .
CCOC(=O)c1cnc(SCc2cccc(C)c2)nc1N | . | . | . | . | .
O=C(Nc1ccc2c(c1)OCO2)N1CCN(c2ccccc2Cl)CC1 | . | . | . | 80 | .
